According to ChEMBL document CHEMBL1133674, “A peptide prodrug approach for improving bisphosphonate oral absorption” (J Med Chem, 2000):
Residues, ends and D or L forms follow the SMILES beside them.

Legend:
[1] = (§1) Basolateral to apical fluxes across Caco-2 cell monolayers at 37 degree celsius was studied.; assay type: ADME, organism-based; details: human, read-out: Permeability
Method in brief: (§2)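 Caco-2 monolayers (passage 46-48) grown on collagen-coated polycarbonate Transwell filters, 21-25 days after seeding at 80 000 cells/cm2; TEER checked the day before. Transport run in HBSS with 25 mM Hepes, pH 7.4, at 37 °C with stirring. Receiver sampled at intervals up to 4 h, radioactivity counted by scintillation. Papp = dQ/dt·1/(AC0), computed separately for bisphosphonate and Pro-Phe parts; mean ± SD.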

[2] = Apical to basolateral fluxes across Caco-2 cell monolayers at 37 degree celsius was studied.; assay type: ADME, organism-based; details: human, read-out: Permeability; method in brief: as §2
Homo sapiens = species: Homo sapiens; experiment: as §1; assay type: ADME, organism-based; method in brief: as §2
[3] = Bioavailability by the ratios of 14C p.o. /14C i.v. accumulated in bone at 24 hr (dose 10 mg/kg p.o.); assay type: ADME, organism-based, Bone element; details: eutheria, in vivo, po
Method in brief: (§3)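 Male Sabra rats, housed in metabolic cages, fasted overnight, dosed by stomach tube at 10 mg/kg bisphosphonate equivalent (n = 6). A 1 mg/kg iv jugular-cannula group served as reference. 14C in tibia or urine measured at 24 h by sample-oxidizer combustion and scintillation counting. F = (amount po × Div)/(amount iv × Dpo) × 100.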

[4] = Bioavailability by the ratios of 14C p.o. /14C i.v. accumulated in urine at 24 hr (dose 10 mg/kg p.o.); assay type: ADME, organism-based; details: eutheria, in vivo, po; method in brief: as §3
[5] = Inhibition of HAP dissolution was determined […] at 0.24 mM concentration *: p<0.05; details: 240 µM
Method in brief: (§4)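 Hydroxyapatite tablets (300 mg, 10 mm), wax-coated so that one face is exposed, were stirred overnight at 37 °C in drug solution (240 or 48 µM in Tris, pH 7.4). They were then moved to acetate buffer, pH 5, at 37 °C. Dissolved calcium was read by atomic absorption at timed points, with the medium replenished after each sample.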

[6] = Inhibition of HAP formation, by the compound (1.0 mM) absorbed, was obtained in vitro studies.*: p<0.05; details: 1000 µM
Method in brief: (§5)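 HAP precipitation was run with calcium 3.87 mM and phosphate 2.32 mM (Ca/PO4 1.67) in 0.05 M Tris, pH 7.4. Compound (0.1 or 1 mM) was dissolved in the phosphate solution. After 24 h incubation, filtrate calcium was measured by atomic absorption spectroscopy.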

[7] = Inhibition of HAP formation, by the compound (0.1 mM) absorbed, was obtained in vitro studies.*: p<0.05; details: 100 µM; method in brief: as §5
[8] = (§6) Inhibition of HAP dissolution was determined […] at 0.048 mM concentration *: p<0.05; details: 48 µM; method in brief: as §4
[9] = Inhibition of HAP dissolution was determined in […] at 0.24 mM concentration *: p<0.05; set-up: scale not given: the % may be the effect or the level left; details: 240 µM; method in brief: as §4
[10] = as §6; set-up: scale not given: the % may be the effect or the level left; details: 48 µM; method in brief: as §4

Compound	Papp B→A [1] [×10⁻⁶ cm/s]	Papp A→B [2] [×10⁻⁶ cm/s]	Permeability (Homo sapiens) [×10⁻⁶ cm/s]	Bioavailability [3] [%]	Bioavailability [4] [%]	Inhibition [5] [%]	Initial concentration [6] [%]	Initial concentration [7] [%]	Inhibition [8] [%]	Control [9] [%]	Control [10] [%]
O=C(O)[C@H](Cc1ccccc1)NC(=O)[C@@H]1CCCN1 (H-Pro-Phe-OH)	1.14	2.29	–	–	–	–	–	–	–	–	–
O=C(N[C@@H](Cc1ccccc1)C(=O)NCCCC(O)(P(=O)(O)O)P(=O)(O)O)[C@@H]1CCCN1 (stereo in doubt; form 1)	–	0.23	0.16	1.74	3.1	–	–	–	–	–	–
O=C(N[C@@H](Cc1ccccc1)C(=O)NCCCC(O)(P(=O)(O)O)P(=O)(O)O)[C@@H]1CCCN1 (stereo in doubt; form 2)	–	1.03	0.55	–	–	–	–	–	–	–	–
OC[C@@H](O)[C@@H](O)[C@H](O)[C@H](O)CO [MANNITOL]	0.22	0.26	–	–	–	–	–	–	–	–	–
NCCC(O)(P(=O)(O)O)P(=O)(O)O [PAMIDRONIC ACID]	0.04	0.05	–	0.44	1.74	–	46.9	63.8	–	55.7	79.4

The next lines start with the values.

Papp B→A [1] [×10⁻⁶ cm/s]	Papp A→B [2] [×10⁻⁶ cm/s]	Permeability (Homo sapiens) [×10⁻⁶ cm/s]	Bioavailability [3] [%]	Bioavailability [4] [%]	Inhibition [5] [%]	Initial concentration [6] [%]	Initial concentration [7] [%]	Inhibition [8] [%]	Control [9] [%]	Control [10] [%]	Compound
–	0.5	0.41	–	–	–	–	–	–	–	–	O=C(N[C@@H](Cc1ccccc1)C(=O)NCCC(O)(P(=O)(O)O)P(=O)(O)O)[C@@H]1CCCN1 (stereo in doubt; form 1)
–	0.11	0.09	1.65	3.17	59.1	40.5	83.8	79.4	–	–	O=C(N[C@@H](Cc1ccccc1)C(=O)NCCC(O)(P(=O)(O)O)P(=O)(O)O)[C@@H]1CCCN1 (stereo in doubt; form 2)
